MrgX1 ag = agonists of human MrgX1 receptor, primary screen, HEK293 cells, Fluo-4 calcium flux | Mas-related G-protein coupled receptor member X1 (Homo sapiens), Q96LB2 | Fluo-4 calcium fluorescence, agonist mode; stronger effect = higher value | B-score at 10 µM | hit rate 0.44% among 310,000 | AID 588627, 2011;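 active = calcium response B-score plate-corrected fluorescence ratio at least 3 library SD, with starting fluorescence B-score inside 5 SD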
Target sequence (Q96LB2 whole entry, looked up): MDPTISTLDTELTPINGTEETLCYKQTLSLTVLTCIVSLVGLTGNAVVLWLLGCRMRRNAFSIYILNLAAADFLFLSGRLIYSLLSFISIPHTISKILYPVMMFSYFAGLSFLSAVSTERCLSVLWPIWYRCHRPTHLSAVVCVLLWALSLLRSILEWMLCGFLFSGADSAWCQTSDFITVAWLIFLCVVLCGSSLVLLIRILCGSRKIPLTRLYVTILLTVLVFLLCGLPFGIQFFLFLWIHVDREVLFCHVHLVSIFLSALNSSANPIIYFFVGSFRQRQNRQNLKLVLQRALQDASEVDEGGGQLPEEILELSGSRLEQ
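Test system: HEK293 cells stably expressing human MrgX1 receptor; amount: 15,000 cells per well; doses: compound delivered in addition one of three; times: overnight plating before 1 h dye loading; detection: Fluo-4 NW calcium-flux fluorescence, kinetic read; read-out basis: B-scored fluorescence response ratio; controls: positive and negative controls per plate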
RGS4 act = RGS4 potentiators or activators, primary screen, cell-based, HEK293 M3R inducible RGS4, calcium flux; carbachol calcium flux Fluo4; stronger effect = lower value; B-score at 10 µM; hit rate 0.92% among 310,000;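 active = B-score of the integrated calcium signal more than 4 SD below the library mean, with starting fluorescence not abnormally high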;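 note: negative B-score means reduced calcium response which marks RGS4 activation or potentiation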
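System: HEK293 FlpIn-TREx cells, stable M3R, doxycycline-inducible RGS4. Timing: overnight RGS4 induction, 30 min dye load 37 °C, 20 min compound RT. Also added: carbachol, ECmax concentration. Measured by: Fluo4 fluorescence kinetic imaging of calcium. Evaluation: integrated calcium ratio converted to B score.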
MrgX1 PAM = positive allosteric modulators of MrgX1, primary screen, HEK293 cells, Fluo-4 calcium flux | FDSS; stronger effect = higher value | Mas-related G-protein coupled receptor member X1 (Homo sapiens), Q96LB2 | B-score at 10 µM | hit rate 0.63% among 310,000 | AID 588675, 2011;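 active = plate-corrected calcium response at least 3 library SD above typical, normal starting fluorescence, not activating the receptor alone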;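 note: compound read alongside a low EC10 to EC30 dose of BAM8-22 agonist; peak minus trough fluorescence over baseline measured at the second addition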
RGS4 block = RGS4 inhibitors, primary screen, cell-based, HEK293 M3R inducible RGS4, calcium flux; hit rate 0.45% among 310,000; Regulator of G-protein signaling 4 (Homo sapiens), P49798; B-score at 10 µM; Fluo-4 calcium flux; stronger effect = higher value; triggered by carbachol at its EC20; AID 463165, 2010;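 active = B-score, a plate-corrected calcium signal, over three deviations above library mean, with baseline fluorescence within five deviations of library mean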;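 note: RGS4 expression induced by doxycycline in cells with stable M3 receptor; B-score is computed from the integrated fluorescence ratio over baseline after carbachol; higher B-score means a larger calcium signal and so more RGS4 inhibition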
Target sequence (P49798 whole entry, looked up): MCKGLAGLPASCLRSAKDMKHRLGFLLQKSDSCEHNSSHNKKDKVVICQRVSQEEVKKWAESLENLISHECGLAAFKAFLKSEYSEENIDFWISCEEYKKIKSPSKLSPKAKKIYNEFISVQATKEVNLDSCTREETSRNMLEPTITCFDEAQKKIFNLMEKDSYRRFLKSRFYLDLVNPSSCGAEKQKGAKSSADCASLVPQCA
MrgX1 antagonist = antagonists of human MrgX1 receptor, primary screen, HEK293 cells, Fluo-4 calcium flux. Mas-related G-protein coupled receptor member X1 (Homo sapiens), Q96LB2. BAM8-22 antagonism; stronger effect = lower value. B-score at 10 µM. hit rate 1.3% among 310,000. AID 588676, 2011;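 active = calcium-response B-score plate-corrected more than 3 library SD below zero, starting fluorescence within 5 deviations, no agonist response on first addition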;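 note: peak minus trough fluorescence over baseline after final BAM8-22 challenge near maximal dose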
MrgX1 allo conf = MrgX1 positive allosteric modulators, duplicate retest, confirmation, HEK293 cells, Fluo-4 calcium flux | activation (ratio percentage), % at 10 µM | hit rate 13% among 1,200 | shares compounds with MrgX1 PAM | Fluo-4 calcium fluorescence, FDSS | AID 602413, 2012;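 active = ratio at least 3 SD above the weak peptide control, stable starting fluorescence, no direct agonism earlier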;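 note: compound followed by low BAM8-22 agonist challenge near EC20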
HEK293 Ca flux = nonspecific calcium signal in parental HEK293, confirmation, counter-screen for MrgX1 antagonist project, parental HEK293 cells, Fluo-4 calcium flux; fluorescence ratio F(max-min)/F0 at 10 µM; AID 624111, 2012; hit rate 2% among 4,000; Fluo-4 calcium fluorescence, FDSS; shares compounds with MrgX1 antagonist;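 active = duplicate-averaged calcium fluorescence ratio at least three times the standard deviation of buffer wells, a nonspecific response in parental cells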
HEK293 Ca counter = calcium response in parental HEK293 cells, primary screen, counter-screen for MrgX1 allosteric activator project, cell-based, Fluo-4 calcium flux, duplicate; shares compounds with MrgX1 antagonist; Fluo-4 fluorescence ratio; stronger effect = higher value; fluorescence ratio F(max-min)/F0 at 10 µM; hit rate 0.4% among 4,000;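 active = calcium fluorescence ratio, averaged over duplicates, at least 3 SD of the buffer-well ratio, meaning a nonspecific response in receptor-free cells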;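 note: untransfected parental HEK293 lacking MrgX1 used as counterscreen for MrgX1 allosteric activators; fluorescence change taken during the second addition on a kinetic imager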
HEK293 Ca cntr2 = calcium response in parental HEK293 cells, primary screen, counter-screen for MrgX1 agonist project, cell-based, Fluo-4 calcium flux, duplicate, agonist mode; shares compounds with MrgX1 antagonist; Fluo-4 calcium fluorescence (FDSS); stronger effect = higher value; fluorescence ratio F(max-min)/F0 at 10 µM; hit rate 8.7% among 4,000;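 active = calcium fluorescence ratio at least three times the spread of buffer wells, meaning a non-specific response in parental cells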
Active calls of the source: *; i = inactive; x = no result given. An excerpt weighted towards active compounds, which were near 3.5% of everything screened.

SMILES	MrgX1 ag	RGS4 act	MrgX1 PAM	RGS4 block	MrgX1 antagonist	MrgX1 allo conf	HEK293 Ca flux	HEK293 Ca counter	HEK293 Ca cntr2
O=C(NC(=S)NNC(=O)c1ccc(Cl)cc1Cl)c1cccnc1	i	i	i	i	i	x	x	x	x
Cn1c(=O)[nH]c(=O)c2c1nc(N1CCNCC1)n2Cc1ccccc1Cl	i	i	10.4*	i	i	i	i	i	i
O=C(NCCCNC(=O)c1ccc(-c2cccc(Cl)c2)o1)c1cnccn1	i	i	12.7*	i	i	i	i	i	i
COc1ccc(CC(=O)Nc2ccc(S(=O)(=O)N3CCCCC3)cc2)cc1OC	i	i	i	i	i	x	x	x	x
O=C(NNC(=S)NC1CCCCC1)c1sc2ccccc2c1Cl	i	i	i	i	i	x	x	x	x
CCC1(Cc2ccccc2)NC(=O)c2ccccc2O1 (stereo not given)	i	i	12.4*	i	i	i	i	i	i
Cc1ccc(S(=O)(=O)N(C)C)cc1NC(=S)N1CCc2ccccc21	i	i	11*	i	i	i	i	i	i
CCCCn1c(SCC(=O)Nc2cc(C)on2)nnc1-c1cccs1	i	i	6.76*	i	i	i	i	i	i
COc1ccc(NC(=O)CN2C(=O)NC(C)(c3ccccc3)C2=O)c(OC)c1 (stereo not given)	i	i	i	i	i	x	x	x	x
CCOC(=O)c1sc(NS(=O)(=O)c2ccccc2Cl)nc1C	i	i	11.5*	i	i	i	i	i	i
CCCc1cc(C(=O)N2CCCC(C(=O)c3cccc4ccccc34)C2)n(C)n1 (stereo not given)	i	i	12.2*	i	i	i	i	i	i
C=CCNC(=S)Nc1ccc(OC)c(S(=O)(=O)N2CCOCC2)c1	i	i	8.73*	i	i	i	i	i	i
COc1ccc(/C=C2/C(=N)N3C(=NC2=O)Sc2cc(S(C)(=O)=O)ccc23)cc1OC	i	i	37.1*	i	i	17.4%*	i	i	i
CS(=O)(=O)c1ccccc1-c1nnc(NC(=O)Cc2ccccc2)o1	i	i	i	i	i	x	x	x	x
CN(C)S(=O)(=O)c1ccc(Cl)c(NC(=O)COC(=O)CN2C(=O)C3CCCCC3C2=O)c1 (stereo not given)	i	i	8.99*	i	i	i	i	i	i
O=C(NCCNC(=O)c1cc(Cl)ccc1Cl)c1ccccn1	i	i	9.33*	i	i	i	i	i	76.9*
CSc1nsc2nc(=O)c(/C=C3\C=Nc4ccccc43)c(N)n12	i	i	57.1*	i	i	15.1%*	i	i	i
O=C(Nc1ccccc1)N1CCC(C(=O)N2CCCC(C(F)(F)F)C2)CC1 (stereo not given)	i	i	i	i	i	x	x	x	x
CC(C)(C)OC(=O)N1CCC2(CC1)Oc1ccc(Cl)cc1C(=O)C21CC(c2ccc(Cl)cc2)=NO1 (stereo not given)	i	i	i	i	i	x	x	x	x
CCN(CC(=O)Nc1cc(S(=O)(=O)N2CCOCC2)ccc1C)Cc1ccccc1	i	i	i	i	i	x	x	x	x
COCCNC(=O)Cn1nc(C)c([N+](=O)[O-])c1C	i	i	i	i	i	x	x	x	x
CC(Nc1nc(-c2ccc(F)cc2)cs1)c1nc2cc(Cl)c(N3CCCCC3)cc2n1CCCO (stereo not given)	i	i	i	i	i	x	x	x	x
CCOC(=O)c1ccc(NC(=O)NCc2ccccn2)cc1	i	i	i	i	i	x	x	x	x
Cc1cc(C)cc(-c2nnc(SCc3ccc(C(=O)O)cc3)o2)c1	i	i	7.41*	i	i	i	i	i	i
Cc1cc(-c2nnnn2-c2ccc(C(F)(F)F)cc2)no1	i	i	6.98*	i	i	i	i	i	i
SMILES	MrgX1 ag	RGS4 act	MrgX1 PAM	RGS4 block	MrgX1 antagonist	MrgX1 allo conf	HEK293 Ca flux	HEK293 Ca counter	HEK293 Ca cntr2
N#C/C(C(=O)NCc1ccccc1)=C1/N=C(NC(=O)c2ccco2)c2ccccc21	i	i	i	i	i	x	x	x	x
CN1CCc2c(OCC(=O)N3CCC(Cc4ccccc4)CC3)cccc2C1=O	i	i	9.81*	i	i	i	i	i	i
COC(=O)c1ccccc1NC(=O)Cn1cc2c(n1)CCC(C)C2 (stereo not given)	i	i	23.3*	i	i	i	i	i	i
O=C(Cn1cc2c(n1)CCCC2)Nc1ccccc1Br	i	i	22.4*	i	i	i	i	i	i
O=C(Nc1ccc(S(=O)(=O)N2CCCC2)cc1)c1c(F)cccc1F	i	i	i	i	i	x	x	x	x
COc1ccc(Nc2cccc3ccccc23)cc1	i	i	21.1*	i	i	i	i	i	i
O=C(NCC1CCCC(CNC(=O)Nc2ccc(Cl)cn2)C1)Nc1ccc(Cl)cn1 (stereo not given)	i	i	i	i	i	x	x	x	x
CCc1ccc(Oc2cc(Cl)nc(N)n2)cc1	i	i	11.6*	i	i	i	i	i	i
COc1ccc(-c2csc(NC(=O)CCCc3nc4ccccc4c(=O)[nH]3)n2)cc1OC	i	-7.4*	11.1*	i	i	i	i	i	i
Cc1c(C(C)(C)C)c(C=S)n2ccccc12	i	i	8.5*	i	i	i	i	i	i

Screens from PubChem BioAssay.
